Assay results published in ChEMBL document CHEMBL4145448, “Broad activity of diphenyleneiodonium analogues against Mycobacterium tuberculosis, malaria parasites and bacterial pathogens” (Eur J Med Chem, 2018).

Key:
Pseudomonas aeruginosa [1] = test: Antibacterial activity against Pseudomonas aeruginosa ATCC 27853 after 18 hrs by broth microdilution method; format: functional; settings: ATCC 27853, 18 h
Outline: (§1)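 Broth microdilution per CLSI in cation-adjusted Mueller-Hinton broth. 100 µL inoculum (~10^6 cfu/mL in CaMHB) mixed with 100 µL CaMHB containing compound, 0 to 128 µM. Incubated 18 h at 37 °C. MIC taken as the lowest concentration with no visible growth. Polymyxin B served as positive control. Isolates were stored at -80 °C in tryptone soy broth with 20% glycerol.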

Pseudomonas aeruginosa [2] = test: Antibacterial activity against Pseudomonas aeruginosa QLD PSA 1 after 18 hrs by broth microdilution method; format: functional; settings: QLD PSA 1, 18 h; outline: as §1
Pseudomonas aeruginosa [3] = test: Antibacterial activity against Pseudomonas aeruginosa isolate 912 after 18 hrs by broth microdilution method; format: functional; settings: isolate 912, 18 h; outline: as §1
Pseudomonas aeruginosa [4] = test: Antibacterial activity against Pseudomonas aeruginosa isolate 18878B klon 1 after 18 hrs by broth microdilution method; format: functional; settings: isolate 18878B klon 1, 18 h; outline: as §1
Acinetobacter baumannii [5] = test: Antibacterial activity against Acinetobacter baumannii isolate 246-01-C after 18 hrs by broth microdilution method; format: functional; outline: as §1
Acinetobacter baumannii [6] = test: Antibacterial activity against Acinetobacter baumannii ATCC 19606 col10 after 18 hrs by broth microdilution method; format: functional; settings: ATCC 19606 = CIP 70.34 = JCM 6841 col10, 18 h; outline: as §1
Acinetobacter baumannii [7] = test: Antibacterial activity against Acinetobacter baumannii isolate 07AC-336 after 18 hrs by broth microdilution method; format: functional; settings: isolate 07AC-336, 18 h; outline: as §1
Klebsiella pneumoniae [8] = test: Antibacterial activity against Klebsiella pneumoniae isolate M320445 after 18 hrs by broth microdilution method; format: functional; settings: isolate M320445, 18 h; outline: as §1
Klebsiella pneumoniae [9] = test: Antibacterial activity against Klebsiella pneumoniae isolate 1 after 18 hrs by broth microdilution method; format: functional; settings: isolate 1, 18 h; outline: as §1
Klebsiella pneumoniae [10] = test: Antibacterial activity against Klebsiella pneumoniae isolate 224-11-C after 18 hrs by broth microdilution method; format: functional; outline: as §1
Klebsiella pneumoniae [11] = test: Antibacterial activity against Klebsiella pneumoniae isolate 248-33-D after 18 hrs by broth microdilution method; format: functional; outline: as §1
Escherichia coli [12] = test: Antibacterial activity against Escherichia coli N4149 after 18 hrs by broth microdilution method; format: functional; settings: N4149, 18 h; outline: as §1
Escherichia coli [13] = test: Antibacterial activity against Escherichia coli N11281 after 18 hrs by broth microdilution method; format: functional; settings: N11281, 18 h; outline: as §1
Staphylococcus aureus = test: Antibacterial activity against vancomycin-resistant Staphylococcus aureus ATCC 700699 after 18 hrs by broth microdilution method; format: functional; settings: ATCC 700699, 18 h; outline: as §1
[14] = Selectivity index, ratio of CC50 for human HepG2 cells in presence of 1% FBS to MIC for Pseudomonas aeruginosa QLD PSA 1; format: toxicity; settings: read-out: Selectivity Index
Outline: (§2)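 Selectivity index is CC50 (1% FBS) divided by MIC. […] They then got compound at 300 to 0.14 µM (3-fold steps) for 24 h at 37 °C, 5% CO2. Resazurin (10 µM, 2 h) was read at ex/em 560/590 in duplicate wells. For MIC, CLSI broth microdilution was run in CaMHB with ~10^6 cfu/mL inoculum and 0–128 µM compound.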

[15] = Selectivity index, ratio of CC50 for human HepG2 cells in presence of 1% FBS to MIC for Pseudomonas aeruginosa isolate 18878B klon 1; format: toxicity; settings: read-out: Selectivity Index; outline: as §2
[16] = Selectivity index, ratio of CC50 for human HepG2 cells in presence of 1% FBS to MIC for Pseudomonas aeruginosa isolate M146201; format: toxicity; settings: read-out: Selectivity Index; outline: as §2
[17] = Selectivity index, ratio of CC50 for human HepG2 cells in presence of 1% FBS to MIC for Acinetobacter baumannii ATCC 19606; format: toxicity; settings: read-out: Selectivity Index
[18] = Selectivity index, ratio of CC50 for human HepG2 cells in presence of 1% FBS to MIC for Acinetobacter baumannii isolate 246-01-C; format: toxicity; settings: read-out: Selectivity Index
[19] = Selectivity index, ratio of CC50 for human HepG2 cells in presence of 1% FBS to MIC for Acinetobacter baumannii ATCC 17978 col10; format: toxicity; settings: read-out: Selectivity Index
[20] = Selectivity index, ratio of CC50 for human HepG2 cells in presence of 1% FBS to MIC for Klebsiella pneumoniae ATCC 13883; format: toxicity; settings: read-out: Selectivity Index
[21] = Selectivity index, ratio of CC50 for human HepG2 cells in presence of 1% FBS to MIC for Klebsiella pneumoniae isolate 1; format: toxicity; settings: read-out: Selectivity Index
[22] = Selectivity index, ratio of CC50 for human HepG2 cells in presence of 1% FBS to MIC for Klebsiella pneumoniae isolate 224-11-C; format: toxicity; settings: read-out: Selectivity Index
[23] = Selectivity index, ratio of CC50 for human HepG2 cells in presence of 1% FBS to MIC for Klebsiella pneumoniae isolate 248-33-D; format: toxicity; settings: read-out: Selectivity Index
[24] = Selectivity index, ratio of CC50 for human HepG2 cells in presence of 1% FBS to MIC for Escherichia coli N4149; format: toxicity; settings: read-out: Selectivity Index
[25] = Selectivity index, ratio of CC50 for human HepG2 cells in presence of 1% FBS to MIC for Escherichia coli N11281; format: toxicity; settings: read-out: Selectivity Index
[26] = Selectivity index, ratio of CC50 for human HepG2 cells in presence of 1% FBS to MIC for vancomycin-resistant Enterococcus faecium ATCC 700221; format: toxicity; settings: read-out: Selectivity Index; outline: as §2
[27] = Selectivity index, ratio of CC50 for human HepG2 cells in presence of 1% FBS to MIC for vancomycin-intermediate Staphylococcus aureus ATCC 700698; format: toxicity; settings: read-out: Selectivity Index; outline: as §2
[28] = Selectivity index, ratio of CC50 for human HepG2 cells in presence of 1% FBS to MIC for vancomycin-resistant Staphylococcus aureus ATCC 700699; format: toxicity; settings: read-out: Selectivity Index; outline: as §2
[29] = tested on: Mycobacterium tuberculosis; test: Antimycobacterial activity against Mycobacterium tuberculosis H37Rv ATCC 25618 after 7 days by resazurin dye based assay; format: functional; settings: H37Rv ATCC 25618, 168 h
Outline: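 H37Rv grown at 37 °C in 7H9 with 10% ADC, 0.5% glycerol and 0.02% tyloxapol. Compounds serially diluted in water, 0 to 10 µM, in triplicate. Culture adjusted to OD600 0.001 and incubated 7 days at 37 °C. Resazurin (0.05% w/v) added for 4-24 h and fluorescence read at 590 nm. MIC is the lowest concentration giving complete growth inhibition versus untreated. Rifampicin served as control.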

[30] = Selectivity index, ratio of CC50 for human HepG2 cells in presence of 1% FBS to MIC for Mycobacterium tuberculosis H37Rv ATCC 25618; format: toxicity; settings: read-out: Selectivity Index
[31] = Cytotoxicity against human HepG2 cells after 24 hrs in presence of 1% FBS by resazurin dye based assay; format: cell-based
Outline: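 HepG2 cells seeded at 4000/well in DMEM with 1% FBS and allowed to attach for 24 h at 37 °C, 5% CO2. Compounds added from 300 to 0.14 µM in 3-fold steps and incubated 24 h. 10 µM resazurin added for 2 h, fluorescence read at ex/em 560/590. Percent viability computed relative to untreated and negative controls, duplicate wells.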

[32] = Selectivity index, ratio of CC50 for human HepG2 cells in presence of 1% FBS to IC50 for CQ-sensitive GFP-fused Plasmodium falciparum D10; format: toxicity; settings: read-out: Ratio IC50

| SMILES | MIC (Pseudomonas aeruginosa [1]) [µM] | MIC (Pseudomonas aeruginosa [2]) [µM] | MIC (Pseudomonas aeruginosa [3]) [µM] | MIC (Pseudomonas aeruginosa [4]) [µM] | MIC (Acinetobacter baumannii [5]) [µM] | MIC (Acinetobacter baumannii [6]) [µM] | MIC (Acinetobacter baumannii [7]) [µM] | MIC (Klebsiella pneumoniae [8]) [µM] | MIC (Klebsiella pneumoniae [9]) [µM] | MIC (Klebsiella pneumoniae [10]) [µM] | MIC (Klebsiella pneumoniae [11]) [µM] | MIC (Escherichia coli [12]) [µM] | MIC (Escherichia coli [13]) [µM] | MIC (Staphylococcus aureus) [µM] | selectivity ratio [14] | selectivity ratio [15] | selectivity ratio [16] | selectivity ratio [17] | selectivity ratio [18] | selectivity ratio [19] | further results |
| --- | --- | --- | --- | --- | --- | --- | --- | --- | --- | --- | --- | --- | --- | --- | --- | --- | --- | --- | --- | --- | --- |
| COc1ccc2c(c1)[I+]c1ccccc1-2 | > 70 | 70 | > 70 | 18 | 35 | 2.2 | > 70 | 70 | > 70 | > 70 | > 70 | > 70 | > 70 | 8.7 | 0.11 | 0.39 | 0.11 | 0.39 | 0.21 | 3.1 | selectivity ratio [20]: > 0.11; selectivity ratio [21]: > 0.11; selectivity ratio [22]: > 0.11; selectivity ratio [23]: > 0.11; selectivity ratio [24]: > 0.11; selectivity ratio [25]: > 0.11; selectivity ratio [26]: 1.6; selectivity ratio [27]: 0.78; selectivity ratio [28]: 0.78; MIC [29]: 0.28 µM; selectivity ratio [30]: 24; CC50 at 24 h [31]: 6.8 µM |
| Cc1cccc2c1-c1ccccc1[I+]2 | 18 | 4.5 | 1.1 | 1.1 | 2.3 | 2.3 | 2.2 | 36 | 72 | > 72 | > 72 | > 72 | 18 | 36 | 0.58 | 2.3 | 1.2 | 1.2 | 1.2 | 4.6 | selectivity ratio [20]: 0.14; selectivity ratio [21]: 0.04; selectivity ratio [22]: > 0.04; selectivity ratio [23]: > 0.04; selectivity ratio [24]: > 0.04; selectivity ratio [25]: 0.14; selectivity ratio [26]: 1.2; selectivity ratio [27]: 0.07; selectivity ratio [28]: 0.07; MIC [29]: 0.14 µM; selectivity ratio [30]: 19; selectivity ratio [32]: 37; CC50 at 24 h [31]: 2.6 µM |
| Clc1cccc2c1-c1ccccc1[I+]2 | < 0.27 | 0.54 | < 0.27 | < 0.27 | < 0.27 | < 0.27 | < 0.27 | 8.6 | 8.6 | 8.6 | 8.6 | 0.54 | 2.2 | 1.1 | 1.2 | < 2.4 | 1.2 | < 2.4 | < 2.4 | < 2.4 | selectivity ratio [20]: 0.15; selectivity ratio [21]: 0.08; selectivity ratio [22]: 0.08; selectivity ratio [23]: 0.08; selectivity ratio [24]: 1.2; selectivity ratio [25]: 0.31; selectivity ratio [26]: < 2.4; selectivity ratio [27]: 0.29; selectivity ratio [28]: 0.61; MIC [29]: 0.28 µM; selectivity ratio [30]: 2.4; selectivity ratio [32]: 13; CC50 at 24 h [31]: 0.66 µM |
| c1ccc2c(c1)[I+]c1ccccc1-2 | 75 | 9.3 | 4.7 | 4.7 | 4.7 | 4.7 | 19 | 37 | 75 | 75 | 37 | 37 | 37 | 19 | 3.1 | 6.3 | 3.1 | 3.1 | 6.3 | 50 | selectivity ratio [20]: 0.78; selectivity ratio [21]: 0.78; selectivity ratio [22]: 0.78; selectivity ratio [23]: 0.78; selectivity ratio [24]: 0.78; selectivity ratio [25]: 0.78; selectivity ratio [26]: 6.3; selectivity ratio [27]: 1.6; selectivity ratio [28]: 1.6; MIC [29]: 0.3 µM; selectivity ratio [30]: 96; selectivity ratio [32]: 221; CC50 at 24 h [31]: 29.2 µM |
| COc1cccc2c1-c1ccccc1[I+]2 | > 70 | > 70 | 70 | 70 | 70 | 17 | 70 | 70 | > 70 | > 70 | > 70 | > 70 | > 70 | 35 | > 0.55 | 0.55 | > 0.55 | 1.1 | 0.55 | 1.1 | selectivity ratio [20]: > 0.55; selectivity ratio [21]: > 0.55; selectivity ratio [22]: > 0.55; selectivity ratio [23]: > 0.55; selectivity ratio [24]: > 0.55; selectivity ratio [25]: > 0.55; selectivity ratio [26]: 4.4; selectivity ratio [27]: 1.1; selectivity ratio [28]: 1.1; MIC [29]: 4.4 µM; selectivity ratio [30]: 8.8; selectivity ratio [32]: 225; CC50 at 24 h [31]: 38.3 µM |
| Fc1cccc2c1-c1ccccc1[I+]2 | 2.2 | 4.5 | 4.5 | < 0.28 | < 0.28 | 0.56 | 1.1 | 9 | 9 | 9 | 9 | 1.1 | 4.5 | 2.2 | 1 | < 16 | 4.1 | 8.2 | < 16 | < 16 | selectivity ratio [20]: 1; selectivity ratio [21]: 0.51; selectivity ratio [22]: 0.51; selectivity ratio [23]: 0.51; selectivity ratio [24]: 4.2; selectivity ratio [25]: 1; selectivity ratio [26]: 8.2; selectivity ratio [27]: 2.1; selectivity ratio [28]: 2.1; MIC [29]: 0.29 µM; selectivity ratio [30]: 16; selectivity ratio [32]: 96; CC50 at 24 h [31]: 4.6 µM |
